Laboratory results from the EternaBench riboswitch data.

Tested on: MS2 coat protein
Experiment: apparent Kd, MS2 coat protein; higher = weaker binding; RNA-MaP array; FMN 200 µM where present
How it was run: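 Stalled E. coli RNA polymerase transcribed the designs on Illumina sequencing-chip clusters. SNAP-549-labelled MS2 coat protein was titrated from 0.7 or 1.5 nM, doubling to 3 µM, without and then with constant ligand, in 100 mM Tris-HCl pH 7.5, 80 mM KCl, 4 mM MgCl2, BSA, DTT, yeast tRNA and Tween-20. Per-cluster binding curves were fitted to green signal normalised to red-channel RNA signal and control-cluster median Fmax. The apparent Kd is the median of the filtered fits.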

[1] = designed as: ON switch for flavin mononucleotide, no ligand
[2] = ligand present: flavin mononucleotide, designed as: ON switch for flavin mononucleotide
[3] = designed as: OFF switch for flavin mononucleotide, no ligand
[4] = ligand present: flavin mononucleotide, designed as: OFF switch for flavin mononucleotide

Sequence | apparent Kd [1] [nM] | apparent Kd [2] [nM] | apparent Kd [3] [nM] | apparent Kd [4] [nM]
ACUUGCUUGCAGAAGGGUGACAUGAGGAUCACCCAUGUAGCGUGCCGGCGUAAAGUCAGCGCGCCACAGGAUAUGCAGGCCUCG | 65.8 | 44 |  | 
GCUUAUAGAGGAUAUACAGAUUAUUACAUGAGGAUCACCCAUGUUCUUCAAUGUAUAUAUGUAGAAGGCUAAGGAU |  |  | 61.5 | 257
AAAAUGUAAGGAUAUCGUCCCGUAAAUAUCGGGAAAAUUGUCGAGAAGGUACAUGAGGAUCACCCAUGUUCCUG |  |  | 16.7 | 18.2
AAAAUGUGAGGAUAUCAGGUGUGCUAGCGUACUGGUACAUCUGAGAAGGCACAUGAGGAUCACCCAUGUUUCUU |  |  | 21.5 | 79.7
AUAAAACAUGAGGAUCACCCAUGUCAACAAAGUCGAGGAUAUGGGCAAAGAAAAUAAGAACCAGAAGGCGAAUAAU | 260 | 45 |  | 
UGCUACGUUUCGUAGCAGCUAGGUGAGGAUAUUCAAUUUUUCACAUGAGGAUCACCCAUGUAUGUGAAGAAGGCGCCUAGAAAG | 12.3 | 5.26 |  | 
AAGUUUUUACAAGGAUAUCAAUUUUUUCUAAAUUCAACAUGAGGAUCACCCAUGUAACAAUGGAGUGAGAAGGUGUUUUGGCAA | 176 | 205 |  | 
UCAGGCUUCGAGAAGGACAUGAGGAUCACCCAUGUGCGUGUGAAGCAGCCAAAAGGCUGCAUCAUGUAGGAUAUCGGAGUCUGC |  |  | 81.8 | 552
UCAUACGAUGAGGAUAUCUCCGUUAAAGUAUGUAGAGAAGGCGUUACAUGAGGAUCACCCAUGUUUGUGGGCAG |  |  | 304 | 385
AAGAAGUGAGGAUAUGCUGCUCGUCACUUGCGUGAUGAGUAGCAGAAGGCACAUGAGGAUCACCCAUGUGGAAA |  |  | 31.3 | 43.1
AGCAUGUGAGGAUAUGCGGACUCCGGUAAAUCUGGAAUCCAGUAGAAGGCACAUGAGGAUCACCCAUGUGAUAA |  |  | 68.2 | 55.9
ACCGGGUGUCACGUAUUACCGACAUGAGGAUCACCCAUGUAGGAGGAUAUGCAGACCGAAAUAAAGCAGAAGGCCUACGUUCUC |  |  | 10.6 | 46.6
AAAAAAAAAACUCAGGAUAUAGAUUGUUGAACAUGAGGAUCACCCAUGUAGUGAAAAGCGAAAAACUAGAAGGGAGGAAAAAAAAA | 82.5 | 46 |  | 
UCGAUGCUAGGAUAUACUAAUACAACUACUGUAGUGUCUUCACAUGAGGAUCACCCAUGUAGAAGGAGCAUAUA |  |  | 26.3 | 20.3
CAGUCUACAGGAUAUACAUGAGGAUCACCCAUGUGUAUUCACUUUCAGUAAUCCAUAUGUAGAAGGGUAGACUG |  |  | 16.9 | 34.2
AUCAGCUUGUCAGGAUAUGCGUGUCAACGAAAGUAGACAAUCUUAAUAACAUGAGGAUCACCCAUGUAGAAGGGACGAGCUGAU |  |  | 18.2 | 20.3
CCACCCUGAGGAUAUCCACCCUCAUACAUGAGGAUCACCCAUGUUCAUCCCUGAGUACCCGGAGAAGGCAGAUUCC |  |  | 60.3 | 50.6
GGUCCAGCAUGAGGAUAUGGCACCUUAUUGGUGCCAGAAGGCAUGUCUAUAGACAUGAGGAUCACCCAUGUAAUAAAUUGGACC |  | 43.2 |  | 
AGAAAACAUGAGGAUCACCCAUGUAGAAAUAUGGGAGGAUAUACAAAGACGAAAGUCAGAGUAGAAGGCCUAAAAA | 65.2 | 17.6 |  | 

Sequence | apparent Kd [1] [nM] | apparent Kd [2] [nM] | apparent Kd [3] [nM] | apparent Kd [4] [nM]
UGAAGAAAGUAGAAGGUAGUCUUAAAAUAGGACUAAGGAUAUACAUGAGGAUCACCCAUGUACUCCUUUAAUAUCUUUGAAAUA |  |  | 5.5 | 5.42
GGAUUACAUGAGGAUCACCCAUGUGAGGAUAUCGAUGUCCUCAAUCCCGUGCGGGACUCGAGAAGGCACUUGGA |  |  | 63 | 48.8
AAAUACCGGUGAGGAUAUUUAUAAUAGAACUUUAUGAUAUACAUGAGGAUCACCCAUGUUACUUUAAAGAAGGCAUCGGAUAAA |  |  | 18.8 | 15
UGGAUCAUGGGAGGAUAUCCUCAAGAGACAUGAGGAUCACCCAUGUAUUAUAAGCCUAAUGGCAUGGAGAAGGCCCAUGAUCCU | 377 | 54 |  | 
GCUGUGGCAUGAGGAUAUGGACAGCUUUGCUGUCCAGAAGGCAUGUCAAUAGACAUGAGGAUCACCCAUGUAGUUAACACAGCA | 498 | 39.4 |  | 
GCGGAGUGAGGAUAUAGAACUUAAGGUACCAAUAAGGUACCCUAGAAGGCACAUGAGGAUCACCCAUGUACCGC |  |  | 24.3 | 24.4
CCCUCACAUGAGGAUCACCCAUGUCCUAGCCCGUCAGGAUAUAGCCCGCAUCCGCUGCGGCUAGAAGGGACAGCUG | 190 | 141 |  | 
ACAUGUUUUACAGGAUAUGUUUUACAAUAAACAUUCAGUUAUUACGAUUAAACAGAAGGGUAUACAUGAGGAUCACCCAUGUAA |  |  | 17.1 | 15
GUGUACAUAUCAGGAUAUCUAUUUCCUACAUGAGGAUCACCCAUGUAGGUGAUCACCCAAGUAAAGGAGAAGGGAUAUGUAUAC | 78.7 | 24.5 |  | 
GUGUACAGAGGAUAUACUCAUGGAGUUACGAAAGUAACUUCACAUGAGGAUCACCCAUGUAGAAGGCUGUACAC |  |  | 473 | 293
GGACAUGUCGUUUACAUGAGGAUCACCCAUGUCGAUGGACAUGAGGAUAUCGAUCCGAAUCGGAUCGAGAAGGCAUGCAUGUCC | 41.8 | 18.6 |  | 
GUCGGAAACGACAAGUCAGCUCGUGAGGAUAUACAAUAUUAAAAGAUCACAUGAGGAUCACCCAUGUAGAAGGCACGAGCUGAU |  |  | 31.7 | 442
ACAUGAGGAUCACCCAUGUCUGCAUAGGAUAUUGAGGAUUAGGCAUAUUAUUAUGGAUUUGCCCACAAGAAGGAUGAAAUUGUU | 20.1 | 13.4 |  | 
GCGCGGUAAGGAUAUCUGCACGGAAACAUGAGGAUCACCCAUGUUCAGAUGAUUCUUAUAAGAGAAGGUACUGACA |  |  | 17.4 | 19.1
UCCUACAUGGGAGGAUAUCCUCAAGAGACAUGAGGAUCACCCAUGUAUUAUAUGCCUCAUGGCAUGGAGAAGGCCCAUGUAGGU | 205 | 157 |  | 
GGUGCGAGUGUGAGGAUAUGCUGGUCGUAAGAUCAGCAGAAGGCACAUGAGGAUCACCCAUGUGAAAACGUACC |  |  | 22.3 | 145
AAUAUGUUGCAGAAGGCCAUGUUGUGGUAGUACCUCAUGACAUGAGGAUCACCCAUGUCUGUGUUGGAGGAUAUGCAAUAUAUU |  |  | 7.24 | 12.3
UUGAAUUGAAACAUGAGGAUCACCCAUGUGUCAUAAUUGACAUAGGAUAUGUAUAUACUUUUAUAAUAGAAGGAUGACGAUACU | 15.6 | 12.7 |  | 
